The source of these data is ChEMBL document CHEMBL4715715, “Synthesis and biological evaluation of arylcinnamide linked combretastatin-A4 hybrids as tubulin polymerization inhibitors and apoptosis inducing agents” (Bioorg Med Chem Lett, 2016).

The first assay has as its system HOP-62. The assay can be described thus: Antiproliferative activity against human HOP-62 cells assessed as cell growth inhibition measured after 48 hrs by SRB assay. Format: functional. Put shortly: (§1)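 Sulforhodamine B (SRB) cell-staining assay across a panel of human cancer lines. Growth inhibition is reported as GI50.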
For orientation: Sulforhodamine B stains cellular protein and so reports cell mass.
The GI50 is the concentration at which growth is held to half of that of the control. Take `COc1ccc(/C=C\c2cc(OC)c(OC)c(OC)c2)c(NC(=O)/C=C/c2ccc([N+](=O)[O-])cc2)c1O`: the GI50 is 0.061 µM.

`COc1ccc(/C=C\c2cc(OC)c(OC)c(OC)c2)c(NC(=O)/C=C/c2ccc(Cl)cc2)c1O`: the GI50 is 79.4 µM.

With `COc1ccc(/C=C/C(=O)Nc2c(/C=C\c3cc(OC)c(OC)c(OC)c3)ccc(OC)c2O)cc1[N+](=O)[O-]`, the GI50 worked out at 71.3 µM.

For the molecule `COc1ccc(/C=C\c2cc(OC)c(OC)c(OC)c2)c(NC(=O)/C=C/c2ccc(C(F)(F)F)cc2)c1O`, the GI50 is over 100 µM.

As for `COc1ccc(/C=C/C(=O)Nc2c(/C=C\c3cc(OC)c(OC)c(OC)c3)ccc(OC)c2O)cc1N`, the GI50 came to 0.044 µM.

With `COc1cc(/C=C/C(=O)Nc2c(/C=C\c3cc(OC)c(OC)c(OC)c3)ccc(OC)c2O)ccc1N`, the GI50 worked out at 0.031 µM.

Take `COc1ccc(/C=C\c2cc(OC)c(OC)c(OC)c2)c(NC(=O)/C=C/c2ccc(F)cc2)c1O`: the GI50 stood at 43 µM.

In the case of `COc1cc(/C=C/C(=O)Nc2c(/C=C\c3cc(OC)c(OC)c(OC)c3)ccc(OC)c2O)ccc1[N+](=O)[O-]`, the GI50 stood at 0.084 µM.

A further assay has as its system DU-145. The assay is described as follows: Antiproliferative activity against human DU-145 cells assessed as cell growth inhibition measured after 48 hrs by SRB assay. The format is functional. Put shortly:
as §1
Take `COc1ccc(/C=C\c2cc(OC)c(OC)c(OC)c2)c(NC(=O)/C=C/c2ccc([N+](=O)[O-])cc2)c1O`: the GI50 came to 0.085 µM.

In the case of `COc1ccc(/C=C\c2cc(OC)c(OC)c(OC)c2)c(NC(=O)/C=C/c2ccc(Cl)cc2)c1O`, the GI50 came to 54.1 µM.

Turning to `COc1ccc(/C=C/C(=O)Nc2c(/C=C\c3cc(OC)c(OC)c(OC)c3)ccc(OC)c2O)cc1[N+](=O)[O-]`, the GI50 amounted to 64.7 µM.

On to `COc1ccc(/C=C\c2cc(OC)c(OC)c(OC)c2)c(NC(=O)/C=C/c2ccc(C(F)(F)F)cc2)c1O`, for which the GI50 is over 100 µM.

On to `COc1ccc(/C=C/C(=O)Nc2c(/C=C\c3cc(OC)c(OC)c(OC)c3)ccc(OC)c2O)cc1N`, for which the GI50 is 0.079 µM.

For the molecule `COc1cc(/C=C/C(=O)Nc2c(/C=C\c3cc(OC)c(OC)c(OC)c3)ccc(OC)c2O)ccc1N`, the GI50 turned out to be 0.085 µM.

For `COc1ccc(/C=C\c2cc(OC)c(OC)c(OC)c2)c(NC(=O)/C=C/c2ccc(F)cc2)c1O`, the GI50 is 0.083 µM.

`COc1cc(/C=C/C(=O)Nc2c(/C=C\c3cc(OC)c(OC)c(OC)c3)ccc(OC)c2O)ccc1[N+](=O)[O-]`: the GI50 amounted to 0.075 µM.

In the next assay the test system is K562. The assay can be described thus: Antiproliferative activity against human K562 cells assessed as cell growth inhibition measured after 48 hrs by SRB assay. Format: functional. Put shortly:
as §1
As to `COc1ccc(/C=C\c2cc(OC)c(OC)c(OC)c2)c(NC(=O)/C=C/c2ccc([N+](=O)[O-])cc2)c1O`, the GI50 came to 0.097 µM.

Take `COc1ccc(/C=C\c2cc(OC)c(OC)c(OC)c2)c(NC(=O)/C=C/c2ccc(Cl)cc2)c1O`: the GI50 is 24.9 µM.

`COc1ccc(/C=C/C(=O)Nc2c(/C=C\c3cc(OC)c(OC)c(OC)c3)ccc(OC)c2O)cc1[N+](=O)[O-]`: the GI50 worked out at 46.8 µM.

Take `COc1ccc(/C=C\c2cc(OC)c(OC)c(OC)c2)c(NC(=O)/C=C/c2ccc(C(F)(F)F)cc2)c1O`: the GI50 worked out at 58 µM.

Take `COc1ccc(/C=C/C(=O)Nc2c(/C=C\c3cc(OC)c(OC)c(OC)c3)ccc(OC)c2O)cc1N`: the GI50 stood at 0.089 µM.

With `COc1cc(/C=C/C(=O)Nc2c(/C=C\c3cc(OC)c(OC)c(OC)c3)ccc(OC)c2O)ccc1N`, the GI50 was determined as 0.082 µM.

On to `COc1ccc(/C=C\c2cc(OC)c(OC)c(OC)c2)c(NC(=O)/C=C/c2ccc(F)cc2)c1O`, for which the GI50 amounted to 23.5 µM.

For the molecule `COc1cc(/C=C/C(=O)Nc2c(/C=C\c3cc(OC)c(OC)c(OC)c3)ccc(OC)c2O)ccc1[N+](=O)[O-]`, the GI50 amounted to 0.096 µM.

The test system of the next assay is COLO 205. The assay is described as follows: Antiproliferative activity against human COLO 205 cells assessed as cell growth inhibition measured after 48 hrs by SRB assay. Format: functional. In a few lines:
as §1
In the case of `COc1ccc(/C=C\c2cc(OC)c(OC)c(OC)c2)c(NC(=O)/C=C/c2ccc([N+](=O)[O-])cc2)c1O`, the GI50 was found to be 10.3 µM.

On to `COc1ccc(/C=C\c2cc(OC)c(OC)c(OC)c2)c(NC(=O)/C=C/c2ccc(Cl)cc2)c1O`, for which the GI50 is over 100 µM.

As to `COc1ccc(/C=C/C(=O)Nc2c(/C=C\c3cc(OC)c(OC)c(OC)c3)ccc(OC)c2O)cc1[N+](=O)[O-]`, the GI50 is over 100 µM.

Turning to `COc1ccc(/C=C\c2cc(OC)c(OC)c(OC)c2)c(NC(=O)/C=C/c2ccc(C(F)(F)F)cc2)c1O`, the GI50 is over 100 µM.

For `COc1ccc(/C=C/C(=O)Nc2c(/C=C\c3cc(OC)c(OC)c(OC)c3)ccc(OC)c2O)cc1N`, the GI50 turned out to be 0.089 µM.

Turning to `COc1cc(/C=C/C(=O)Nc2c(/C=C\c3cc(OC)c(OC)c(OC)c3)ccc(OC)c2O)ccc1N`, the GI50 is 0.086 µM.

As to `COc1ccc(/C=C\c2cc(OC)c(OC)c(OC)c2)c(NC(=O)/C=C/c2ccc(F)cc2)c1O`, the GI50 was 67.6 µM.

`COc1cc(/C=C/C(=O)Nc2c(/C=C\c3cc(OC)c(OC)c(OC)c3)ccc(OC)c2O)ccc1[N+](=O)[O-]`: the GI50 is 0.096 µM.

The next assay deals with HeLa. The assay is described as follows: Antiproliferative activity against human HeLa cells assessed as cell growth inhibition measured after 48 hrs by SRB assay. Format: functional. In a few lines: as §1
For `COc1ccc(/C=C\c2cc(OC)c(OC)c(OC)c2)c(NC(=O)/C=C/c2ccc([N+](=O)[O-])cc2)c1O`, the GI50 is 15.7 µM.

As to `COc1ccc(/C=C\c2cc(OC)c(OC)c(OC)c2)c(NC(=O)/C=C/c2ccc(Cl)cc2)c1O`, the GI50 is 38.8 µM.

With `COc1ccc(/C=C/C(=O)Nc2c(/C=C\c3cc(OC)c(OC)c(OC)c3)ccc(OC)c2O)cc1[N+](=O)[O-]`, the GI50 came to 49.2 µM.

With `COc1ccc(/C=C\c2cc(OC)c(OC)c(OC)c2)c(NC(=O)/C=C/c2ccc(C(F)(F)F)cc2)c1O`, the GI50 was over 100 µM.

Take `COc1ccc(/C=C/C(=O)Nc2c(/C=C\c3cc(OC)c(OC)c(OC)c3)ccc(OC)c2O)cc1N`: the GI50 is 0.091 µM.

Regarding `COc1cc(/C=C/C(=O)Nc2c(/C=C\c3cc(OC)c(OC)c(OC)c3)ccc(OC)c2O)ccc1N`, the GI50 came out at 0.09 µM.

As to `COc1ccc(/C=C\c2cc(OC)c(OC)c(OC)c2)c(NC(=O)/C=C/c2ccc(F)cc2)c1O`, the GI50 amounted to 24 µM.

Regarding `COc1cc(/C=C/C(=O)Nc2c(/C=C\c3cc(OC)c(OC)c(OC)c3)ccc(OC)c2O)ccc1[N+](=O)[O-]`, the GI50 was determined as 0.099 µM.

Another assay relates to SK-OV-3. The assay can be described thus: Antiproliferative activity against human SK-OV-3 cells assessed as cell growth inhibition measured after 48 hrs by SRB assay. The format is functional. Put shortly:
as §1
For `COc1ccc(/C=C\c2cc(OC)c(OC)c(OC)c2)c(NC(=O)/C=C/c2ccc([N+](=O)[O-])cc2)c1O`, the GI50 is 17 µM.

`COc1ccc(/C=C\c2cc(OC)c(OC)c(OC)c2)c(NC(=O)/C=C/c2ccc(Cl)cc2)c1O`: the GI50 is 62.6 µM.

On to `COc1ccc(/C=C/C(=O)Nc2c(/C=C\c3cc(OC)c(OC)c(OC)c3)ccc(OC)c2O)cc1[N+](=O)[O-]`, for which the GI50 was 52.6 µM.

As to `COc1ccc(/C=C\c2cc(OC)c(OC)c(OC)c2)c(NC(=O)/C=C/c2ccc(C(F)(F)F)cc2)c1O`, the GI50 is over 100 µM.

Take `COc1ccc(/C=C/C(=O)Nc2c(/C=C\c3cc(OC)c(OC)c(OC)c3)ccc(OC)c2O)cc1N`: the GI50 stood at 0.097 µM.

With `COc1cc(/C=C/C(=O)Nc2c(/C=C\c3cc(OC)c(OC)c(OC)c3)ccc(OC)c2O)ccc1N`, the GI50 came to 0.094 µM.

Turning to `COc1ccc(/C=C\c2cc(OC)c(OC)c(OC)c2)c(NC(=O)/C=C/c2ccc(F)cc2)c1O`, the GI50 was determined as 47.5 µM.

Turning to `COc1cc(/C=C/C(=O)Nc2c(/C=C\c3cc(OC)c(OC)c(OC)c3)ccc(OC)c2O)ccc1[N+](=O)[O-]`, the GI50 worked out at 7.9 µM.

In the next assay the test system is MCF7. The assay is described as follows: Antiproliferative activity against human MCF7 cells assessed as cell growth inhibition measured after 48 hrs by SRB assay. The format is functional. In a few lines:
as §1
As for `COc1ccc(/C=C\c2cc(OC)c(OC)c(OC)c2)c(NC(=O)/C=C/c2ccc([N+](=O)[O-])cc2)c1O`, the GI50 stood at 0.072 µM.

Turning to `COc1ccc(/C=C\c2cc(OC)c(OC)c(OC)c2)c(NC(=O)/C=C/c2ccc(Cl)cc2)c1O`, the GI50 was 55.5 µM.

As to `COc1ccc(/C=C/C(=O)Nc2c(/C=C\c3cc(OC)c(OC)c(OC)c3)ccc(OC)c2O)cc1[N+](=O)[O-]`, the GI50 came out at 19.4 µM.

For `COc1ccc(/C=C\c2cc(OC)c(OC)c(OC)c2)c(NC(=O)/C=C/c2ccc(C(F)(F)F)cc2)c1O`, the GI50 is 83.7 µM.

Consider `COc1ccc(/C=C/C(=O)Nc2c(/C=C\c3cc(OC)c(OC)c(OC)c3)ccc(OC)c2O)cc1N`, for which the GI50 worked out at 0.05 µM.

With `COc1cc(/C=C/C(=O)Nc2c(/C=C\c3cc(OC)c(OC)c(OC)c3)ccc(OC)c2O)ccc1N`, the GI50 stood at 0.074 µM.

For `COc1ccc(/C=C\c2cc(OC)c(OC)c(OC)c2)c(NC(=O)/C=C/c2ccc(F)cc2)c1O`, the GI50 is 0.066 µM.

For the molecule `COc1cc(/C=C/C(=O)Nc2c(/C=C\c3cc(OC)c(OC)c(OC)c3)ccc(OC)c2O)ccc1[N+](=O)[O-]`, the GI50 came out at 0.095 µM.

A further assay concerns MIA PaCa-2. The assay can be described thus: Antiproliferative activity against human MIA Paca-2 cells assessed as cell growth inhibition measured after 48 hrs by SRB assay. The format is functional. In a few lines: as §1
Take `COc1ccc(/C=C\c2cc(OC)c(OC)c(OC)c2)c(NC(=O)/C=C/c2ccc([N+](=O)[O-])cc2)c1O`: the GI50 worked out at 40.8 µM.

Consider `COc1ccc(/C=C\c2cc(OC)c(OC)c(OC)c2)c(NC(=O)/C=C/c2ccc(Cl)cc2)c1O`, for which the concentration for 50% growth inhibition (GI50) was over 100 µM.

Consider `COc1ccc(/C=C/C(=O)Nc2c(/C=C\c3cc(OC)c(OC)c(OC)c3)ccc(OC)c2O)cc1[N+](=O)[O-]`, for which the GI50 is over 100 µM.

For the molecule `COc1ccc(/C=C\c2cc(OC)c(OC)c(OC)c2)c(NC(=O)/C=C/c2ccc(C(F)(F)F)cc2)c1O`, the GI50 is over 100 µM.

Turning to `COc1ccc(/C=C/C(=O)Nc2c(/C=C\c3cc(OC)c(OC)c(OC)c3)ccc(OC)c2O)cc1N`, the GI50 came out at 14.3 µM.

For the molecule `COc1cc(/C=C/C(=O)Nc2c(/C=C\c3cc(OC)c(OC)c(OC)c3)ccc(OC)c2O)ccc1N`, the GI50 is 0.097 µM.

For the molecule `COc1ccc(/C=C\c2cc(OC)c(OC)c(OC)c2)c(NC(=O)/C=C/c2ccc(F)cc2)c1O`, the GI50 came to 78.1 µM.

Take `COc1cc(/C=C/C(=O)Nc2c(/C=C\c3cc(OC)c(OC)c(OC)c3)ccc(OC)c2O)ccc1[N+](=O)[O-]`: the GI50 came to 23.5 µM.
